One compound from ChEMBL document CHEMBL4406806, “Design, Synthesis, and Characterization of Ogerin-Based Positive Allosteric Modulators for G Protein-Coupled Receptor 68 (GPR68)” (J Med Chem, 2019) can be followed below.

Test [1] has as its target G-protein coupled receptor 68 (Homo sapiens) (UniProt Q15743). In words: Positive allosteric modulation of human GPR68 expressed in HEK293T cells co-expressing Gs assessed as stimulation of proton-mediated cAMP production by measuring allosteric affinity cooperativity in HBSS buffer containing pH 6.8 to 8.2 HEPES/pH 8.3 to 8.6 TAPS measured after 20 to 30 mins in presence of PDE inhibitor Ro 20-1724 by luciferase-glo reporter gene assay. It counts as functional, cell-based. In short, it runs like this:
(§1)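 Transient co-transfection of HEK293T with receptor and GloSensor plasmids using PEI, overnight, then replated in DMEM + 1% dFBS for 6–24 h. Luciferin 3.5 mM loaded for 1 h at 37 °C in HBSS/20 mM TAPS, pH 8.40. Proton series: Ca/Mg-free HBSS with MES (pH 5.60–6.70), HEPES (6.80–8.20) or TAPS (8.30–8.60), plus 10 μM Ro 20-1724. BSA 1 mg/mL added where solubility required. Luminescence read at 20–30 min. At least six 16-point proton curves across modulator concentrations, quadruplicate, ≥3 independent assays.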
Background: Changes in cAMP serve as a functional read-out for many G protein-coupled receptors.

Test [2] shares this target. The test is described as follows: Positive allosteric modulation of human GPR68 expressed in HEK293T cells co-expressing Gs assessed as stimulation of proton-mediated cAMP production by measuring efficacy cooperativity in HBSS buffer containing pH 6.8 to 8.2 HEPES/pH 8.3 to 8.6 TAPS measured after 20 to 30 mins in presence of PDE inhibitor Ro 20-1724 by luciferase-glo reporter gene assay. It counts as functional, cell-based. The method in brief: as §1

Test [3] shares this target. The test is described as follows: Positive allosteric modulation of human GPR68 expressed in HEK293T cells co-expressing Gs assessed as stimulation of proton-mediated cAMP production by measuring allosteric index in HBSS buffer containing pH 6.8 to 8.2 HEPES/pH 8.3 to 8.6 TAPS measured after 20 to 30 mins in presence of PDE inhibitor Ro 20-1724 by luciferase-glo reporter gene assay. The class given is functional, cell-based. The method in brief:
as §1

Test [4] deals with G-prodeshotein coupled receptor 4 (Homo sapiens) (UniProt P46093). In words: Positive allosteric modulation of human GPR4 expressed in HEK293T cells co-expressing Gs assessed as stimulation of proton-mediated cAMP production at higher concentration in HBSS buffer containing pH 6.8 to 8.2 HEPES/pH 8.3 to 8.6 TAPS measured after 20 to 30 mins in presence of PDE inhibitor Ro 20-1724 by luciferase-glo reporter gene assay. It counts as functional, cell-based. The method in brief: as §1
Chain of G-prodeshotein coupled receptor 4 (Homo sapiens) (P46093 whole entry, looked up): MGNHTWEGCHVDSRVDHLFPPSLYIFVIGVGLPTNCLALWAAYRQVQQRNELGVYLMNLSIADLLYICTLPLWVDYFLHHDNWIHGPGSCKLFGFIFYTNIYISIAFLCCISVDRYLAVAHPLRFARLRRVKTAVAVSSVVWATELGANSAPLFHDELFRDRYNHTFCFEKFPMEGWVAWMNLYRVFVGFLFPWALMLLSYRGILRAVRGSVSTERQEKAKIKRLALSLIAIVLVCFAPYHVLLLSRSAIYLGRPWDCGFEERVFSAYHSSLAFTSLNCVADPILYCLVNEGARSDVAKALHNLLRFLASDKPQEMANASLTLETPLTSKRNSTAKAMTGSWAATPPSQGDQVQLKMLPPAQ

Test [5] concerns the target G-protein coupled receptor 65 (Homo sapiens) (UniProt Q8IYL9). In words: Positive allosteric modulation of human GPR65 expressed in HEK293T cells co-expressing Gs assessed as stimulation of proton-mediated cAMP production at higher concentration in HBSS buffer containing pH 6.8 to 8.2 HEPES/pH 8.3 to 8.6 TAPS measured after 20 to 30 mins in presence of PDE inhibitor Ro 20-1724 by luciferase-glo reporter gene assay. It counts as functional, cell-based. The method in brief: as §1

For test [6], the target named is T1, Adenosine receptor A2a (Homo sapiens, UniProt P29274). The test is described as follows: Displacement of [3H]ZM241385 from recombinant human A2A receptor incubated for 90 mins under dark condition by microbeta scintillation method. A general note: Displacement assays read how much labelled ligand stays bound in the presence of the test substance.
T1 sequence (P29274 whole entry): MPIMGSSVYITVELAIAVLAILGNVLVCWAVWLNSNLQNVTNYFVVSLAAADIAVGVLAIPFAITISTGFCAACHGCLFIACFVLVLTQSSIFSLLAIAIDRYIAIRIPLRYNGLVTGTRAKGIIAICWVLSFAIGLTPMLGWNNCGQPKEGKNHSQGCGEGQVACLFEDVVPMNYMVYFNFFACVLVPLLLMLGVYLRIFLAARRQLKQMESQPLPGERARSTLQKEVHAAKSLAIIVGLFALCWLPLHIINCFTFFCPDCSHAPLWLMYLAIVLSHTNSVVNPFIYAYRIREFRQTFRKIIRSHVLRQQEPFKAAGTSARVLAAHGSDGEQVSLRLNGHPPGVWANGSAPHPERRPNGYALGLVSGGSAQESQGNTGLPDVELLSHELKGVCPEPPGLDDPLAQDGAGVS
Test [7] has as its target T1, Adenosine receptor A2a. The test is described as follows: Agonist activity at recombinant human A2A receptor expressed in HEK293T cells co-expressing Gs assessed as stimulation of cAMP accumulation measured after 15 mins by Glosensor chemiluminescence assay. The class given is functional, cell-based.
The target in test [8] is T1, Adenosine receptor A2a. The test is described as follows: Inverse agonist activity at recombinant human A2A receptor expressed in HEK293T cells co-expressing Gs assessed as decrease in cAMP accumulation measured after 15 mins by Glosensor chemiluminescence assay. It counts as functional, cell-based.
The target in test [9] is T1, Adenosine receptor A2a. The test is described as follows: Antagonist activity at recombinant human A2A receptor expressed in HEK293T cells co-expressing Gs assessed as inhibition of NECA-stimulated cAMP accumulation preincubated for 15 mins followed by NECA addition and measured after 15 mins by Glosensor chemiluminescence assay. It counts as functional, cell-based.

In test [10] the target is Atypical chemokine receptor 3 (Homo sapiens, UniProt P25106). The test is described as follows: Agonist activity at human ACKR3 expressed in HTLA cells assessed as stimulation of beta-arrestin recruitment at 1 uM incubated for 16 to 20 hrs by bright-glo luminescence assay. It counts as cell-based. Background: Arrestin recruitment assays detect the binding of arrestin to an activated receptor.
Chain of Atypical chemokine receptor 3 (P25106 whole entry): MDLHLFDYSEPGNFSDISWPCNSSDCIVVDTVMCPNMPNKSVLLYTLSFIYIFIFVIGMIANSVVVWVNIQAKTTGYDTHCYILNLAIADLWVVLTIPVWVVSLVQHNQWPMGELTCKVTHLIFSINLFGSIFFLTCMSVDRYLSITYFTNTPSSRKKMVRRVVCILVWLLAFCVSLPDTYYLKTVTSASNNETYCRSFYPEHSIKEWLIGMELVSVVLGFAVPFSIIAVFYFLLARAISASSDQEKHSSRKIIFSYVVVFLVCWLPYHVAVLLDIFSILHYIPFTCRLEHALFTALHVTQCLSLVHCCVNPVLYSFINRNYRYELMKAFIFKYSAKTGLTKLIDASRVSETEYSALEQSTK

For test [11], the target named is G-protein coupled receptor 68 (Mus musculus) (UniProt Q8BFQ3). The test is described as follows: Positive allosteric modulation of mouse GPR68 expressed in HEK293T cells co-expressing Gs assessed as stimulation of proton-mediated cAMP production by measuring allosteric affinity cooperativity in HBSS buffer containing pH 6.8 to 8.2 HEPES/pH 8.3 to 8.6 TAPS measured after 20 to 30 mins in presence of PDE inhibitor Ro 20-1724 by luciferase-glo reporter gene assay. It counts as functional, cell-based. The method in brief:
(§2)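 α, β and KB obtained by fitting proton responses with and without modulator to the standard allosteric operational model. Overall index is log(αβ/KB). Values are mean ± SEM from ≥3 independent assays, each run in triplicate or quadruplicate.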

Test [12] has the same target. The test is described as follows: Positive allosteric modulation of mouse GPR68 expressed in HEK293T cells co-expressing Gs assessed as stimulation of proton-mediated cAMP production by measuring efficacy cooperativity in HBSS buffer containing pH 6.8 to 8.2 HEPES/pH 8.3 to 8.6 TAPS measured after 20 to 30 mins in presence of PDE inhibitor Ro 20-1724 by luciferase-glo reporter gene assay. It counts as functional, cell-based. The method in brief: as §2

The target is the same in test [13]. The test is described as follows: Positive allosteric modulation of mouse GPR68 expressed in HEK293T cells co-expressing Gs assessed as stimulation of proton-mediated cAMP production by measuring allosteric index in HBSS buffer containing pH 6.8 to 8.2 HEPES/pH 8.3 to 8.6 TAPS measured after 20 to 30 mins in presence of PDE inhibitor Ro 20-1724 by luciferase-glo reporter gene assay. The class given is functional, cell-based. In short, it runs like this:
as §2

Each structure is given as a SMILES string. pIC50, pKi: −log10 of the molar value. Active and inactive are the calls of the source. No cut-off for these calls is given here.

Chain of G-protein coupled receptor 68 (Mus musculus) (Q8BFQ3 whole entry): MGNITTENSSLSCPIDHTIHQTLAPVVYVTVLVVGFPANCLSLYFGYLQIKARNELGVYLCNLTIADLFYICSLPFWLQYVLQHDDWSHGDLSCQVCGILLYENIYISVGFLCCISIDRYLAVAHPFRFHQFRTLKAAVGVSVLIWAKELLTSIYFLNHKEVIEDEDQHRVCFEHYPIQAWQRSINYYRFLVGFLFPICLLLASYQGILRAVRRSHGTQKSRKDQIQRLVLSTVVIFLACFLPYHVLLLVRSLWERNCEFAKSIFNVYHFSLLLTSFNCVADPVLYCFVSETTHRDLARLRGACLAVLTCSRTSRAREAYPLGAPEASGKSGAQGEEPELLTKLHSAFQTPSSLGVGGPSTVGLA
Chain of G-protein coupled receptor 68 (Homo sapiens) (Q15743 whole entry): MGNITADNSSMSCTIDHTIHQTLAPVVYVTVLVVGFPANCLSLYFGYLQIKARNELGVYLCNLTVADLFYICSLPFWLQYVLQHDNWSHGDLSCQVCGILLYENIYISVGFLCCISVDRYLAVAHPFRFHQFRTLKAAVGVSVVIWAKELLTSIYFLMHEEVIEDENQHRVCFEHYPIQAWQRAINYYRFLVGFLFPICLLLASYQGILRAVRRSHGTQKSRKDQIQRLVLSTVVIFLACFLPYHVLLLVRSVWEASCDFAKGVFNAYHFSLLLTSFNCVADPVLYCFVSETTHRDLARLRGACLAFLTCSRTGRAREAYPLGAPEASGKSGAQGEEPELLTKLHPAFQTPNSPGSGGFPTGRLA
Chain of G-protein coupled receptor 65 (Homo sapiens) (Q8IYL9 whole entry): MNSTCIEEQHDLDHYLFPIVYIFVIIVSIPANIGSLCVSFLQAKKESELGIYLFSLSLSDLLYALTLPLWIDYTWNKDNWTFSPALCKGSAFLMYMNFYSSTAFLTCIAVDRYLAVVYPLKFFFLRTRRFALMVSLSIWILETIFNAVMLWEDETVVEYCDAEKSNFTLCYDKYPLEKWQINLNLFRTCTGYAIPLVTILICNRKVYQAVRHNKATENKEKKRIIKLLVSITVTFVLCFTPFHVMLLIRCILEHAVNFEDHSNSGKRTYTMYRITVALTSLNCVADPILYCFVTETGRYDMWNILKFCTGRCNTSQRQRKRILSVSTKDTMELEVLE

On to `Nc1nc(NCc2ccc(Cl)cc2)nc(-c2ccccc2CO)n1`, for which the log(activity) was 0.49 in [1], 0.41 in test [2], 1.41 in [11] and -0.02 in test [12]. The Activity index came to 6.11 in test [3] and 5.68 in test [13]. The outcome (in test [4]; in test [5]; at Adenosine receptor A2a [7]; in [10]) was inactive. The negative logarithm of the Ki (pKi) on Adenosine receptor A2a [6] is 6.52; on Adenosine receptor A2a [9] it was 5.17. For the same compound, on Adenosine receptor A2a [8], the pIC50 is 5.77.

Usually pKi stands for −log10 of the Ki, conventionally taken in molar units. Broadly, the pIC50 is the negative decadic logarithm of the IC50, by convention in mol/L.
